We go through two compounds from ChEMBL document CHEMBL3621200, “Toward the discovery of dual HCMV-VZV inhibitors: Synthesis, structure activity relationship analysis, and cytotoxicity studies of long chained 2-uracil-3-yl-N-(4-phenoxyphenyl)acetamides” (Bioorg Med Chem, 2015).

The source made the active and inactive calls. No cut-off for these calls is given here. Where only a bound is given, the exact number is not on record here.

What is called CC50 is the concentration giving 50% cytotoxicity. For orientation: EC50 means the concentration that produces a half-maximal response.

One series concerns Influenza B virus. Description: Antiviral activity against Influenza B virus.
Details: not given
Format: functional, organism-based. The method in brief: (§1)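 Confluent cell monolayers (HEL, Vero, HeLa or MDCK) in 96-well plates were infected with 100 CCID50 of virus in the presence of varying compound concentrations. Cytopathicity was scored once it reached completion in untreated infected controls.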
`O=C(Cn1c(=O)ccn(CCCCCCOc2ccc(Br)cc2)c1=O)Nc1ccc(Oc2ccccc2)cc1`: the inhibition result is “inactive”.
As for `CN(C(=O)Cn1c(=O)ccn(CCCCCOc2ccc(Br)cc2)c1=O)c1ccc(Oc2ccccc2)cc1`, the inhibition entry is “inactive”.

The test system of a further series is HEL. In words: Cytotoxicity against Varicella zoster virus infected HEL cells assessed as cell growth inhibition incubated for 3 days by coulter counter method. The note with it: human, 72 h.
For the compound `O=C(Cn1c(=O)ccn(CCCCCCOc2ccc(Br)cc2)c1=O)Nc1ccc(Oc2ccccc2)cc1`, the CC50 came out at 11.7 µM.
On the same count and under the same terms, as for `CN(C(=O)Cn1c(=O)ccn(CCCCCOc2ccc(Br)cc2)c1=O)c1ccc(Oc2ccccc2)cc1`, the figure is 6 µM.

For the next series, the system named is Human alphaherpesvirus 1. In words: Antiviral activity against HSV1 KOS. The class given is functional, organism-based.
Details: not given
The method in brief: (§2)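 Confluent cell monolayers in 96-well plates were inoculated with 100 CCID50 of virus together with varying compound concentrations. Cytopathicity was scored once it reached completion in untreated infected controls.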
As for `O=C(Cn1c(=O)ccn(CCCCCCOc2ccc(Br)cc2)c1=O)Nc1ccc(Oc2ccccc2)cc1`, the inhibition result is “inactive”.
For the compound `CN(C(=O)Cn1c(=O)ccn(CCCCCOc2ccc(Br)cc2)c1=O)c1ccc(Oc2ccccc2)cc1`, the inhibition result is “inactive”.

The subject of the next series is Influenza A virus. Description: Antiviral activity against Influenza A virus H1N1. Format: functional, organism-based.
Details: not given
The method in brief: as §1
As for `O=C(Cn1c(=O)ccn(CCCCCCOc2ccc(Br)cc2)c1=O)Nc1ccc(Oc2ccccc2)cc1`, the inhibition entry was “inactive”.
In the case of `CN(C(=O)Cn1c(=O)ccn(CCCCCOc2ccc(Br)cc2)c1=O)c1ccc(Oc2ccccc2)cc1`, the inhibition entry is “inactive”.

Another series has as its system HEL. In words: Cytotoxicity against human cytomegalovirus infected HEL cells assessed as cell growth inhibition incubated for 3 days by coulter counter method. Format: cell-based. The note with it: 72 h. The method in brief:
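HEL cells were seeded at 5 × 10^3 cells/well and left to adhere and proliferate for 24 h, then compound-containing medium was added. After 3 days at 37 °C, cells were counted with a Coulter counter.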
For the compound `O=C(Cn1c(=O)ccn(CCCCCCOc2ccc(Br)cc2)c1=O)Nc1ccc(Oc2ccccc2)cc1`, the cytotoxic concentration (CC50) was 11.7 µM.
`CN(C(=O)Cn1c(=O)ccn(CCCCCOc2ccc(Br)cc2)c1=O)c1ccc(Oc2ccccc2)cc1`: the CC50 was 6.1 µM.

In the next series the test system is Punta Toro virus. Description: Antiviral activity against Punta Toro virus. Format: functional, organism-based.
Details: not given
`O=C(Cn1c(=O)ccn(CCCCCCOc2ccc(Br)cc2)c1=O)Nc1ccc(Oc2ccccc2)cc1`: the inhibition entry was “inactive”.
Regarding `CN(C(=O)Cn1c(=O)ccn(CCCCCOc2ccc(Br)cc2)c1=O)c1ccc(Oc2ccccc2)cc1`, the inhibition result is “inactive”.

In a further series the test system is Human alphaherpesvirus 2. Description: Antiviral activity against HSV2 Lyons.
Details: not given
Format: functional, organism-based. The method in brief:
as §2
Turning to `O=C(Cn1c(=O)ccn(CCCCCCOc2ccc(Br)cc2)c1=O)Nc1ccc(Oc2ccccc2)cc1`, the inhibition result is “inactive”.
With `CN(C(=O)Cn1c(=O)ccn(CCCCCOc2ccc(Br)cc2)c1=O)c1ccc(Oc2ccccc2)cc1`, the inhibition result is “inactive”.

A further series concerns Feline coronavirus. Description: Antiviral activity against Feline coronavirus.
Details: not given
Format: functional, organism-based.
On to `O=C(Cn1c(=O)ccn(CCCCCCOc2ccc(Br)cc2)c1=O)Nc1ccc(Oc2ccccc2)cc1`, for which the inhibition entry was “inactive”.
On to `CN(C(=O)Cn1c(=O)ccn(CCCCCOc2ccc(Br)cc2)c1=O)c1ccc(Oc2ccccc2)cc1`, for which the inhibition entry is “inactive”.

For a further series, the system named is Influenza A virus H3N2. In words: Antiviral activity against Influenza A virus H3N2. Format: functional, organism-based.
Details: not given
The method in brief: as §1
For `O=C(Cn1c(=O)ccn(CCCCCCOc2ccc(Br)cc2)c1=O)Nc1ccc(Oc2ccccc2)cc1`, the inhibition result was “inactive”.
As to `CN(C(=O)Cn1c(=O)ccn(CCCCCOc2ccc(Br)cc2)c1=O)c1ccc(Oc2ccccc2)cc1`, the inhibition result was “inactive”.

Another series deals with Human respirovirus 3. In words: Antiviral activity against Parainfluenza 3 virus. Format: functional, organism-based.
Details: not given
As for `O=C(Cn1c(=O)ccn(CCCCCCOc2ccc(Br)cc2)c1=O)Nc1ccc(Oc2ccccc2)cc1`, the inhibition result is “inactive”.
With `CN(C(=O)Cn1c(=O)ccn(CCCCCOc2ccc(Br)cc2)c1=O)c1ccc(Oc2ccccc2)cc1`, the inhibition entry was “inactive”.

Test system in the next series: not listed separately
Description: Cytotoxicity against Varicella zoster virus infected HEL cells assessed as alteration of cell morphology incubated for 3 days by microscopy. The class given is cell-based. The note with it: human, HEL cells infected with Varicella zoster virus. The method in brief:
(§3)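 Cytotoxicity was given as the minimum cytotoxic concentration (MCC): the compound concentration causing a microscopically detectable change in HEL cell morphology.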
With `O=C(Cn1c(=O)ccn(CCCCCCOc2ccc(Br)cc2)c1=O)Nc1ccc(Oc2ccccc2)cc1`, the MCC at 72 h is 4 µM.
As for `CN(C(=O)Cn1c(=O)ccn(CCCCCOc2ccc(Br)cc2)c1=O)c1ccc(Oc2ccccc2)cc1`, the MCC at 72 h is no less than 100 µM.

Test system in another series: not listed separately
Description: Cytotoxicity against human cytomegalovirus infected HEL cells assessed as alteration of cell morphology incubated for 3 days by microscopy. Format: cell-based. The note with it: HEL cells infected with human cytomegalovirus. The method in brief:
as §3
Turning to `O=C(Cn1c(=O)ccn(CCCCCCOc2ccc(Br)cc2)c1=O)Nc1ccc(Oc2ccccc2)cc1`, the MCC at 72 h amounted to 4 µM.
For the compound `CN(C(=O)Cn1c(=O)ccn(CCCCCOc2ccc(Br)cc2)c1=O)c1ccc(Oc2ccccc2)cc1`, the MCC at 72 h was no less than 4 µM.

In a further series the test system is Human betaherpesvirus 5. In words: Antiviral activity against human cytomegalovirus Davis infected in HEL cells assessed as reduction in viral plaque formation. Format: functional, organism-based. The note with it: Human betaherpesvirus 5, Davis. The method in brief:
(§4)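 Confluent HEL fibroblasts were infected with 100 PFU of HCMV in the presence of varying compound concentrations. Plaques were counted once plaque formation was complete in untreated infected controls.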
On to `O=C(Cn1c(=O)ccn(CCCCCCOc2ccc(Br)cc2)c1=O)Nc1ccc(Oc2ccccc2)cc1`, for which the EC50 stood at 0.2 µM.
As for `CN(C(=O)Cn1c(=O)ccn(CCCCCOc2ccc(Br)cc2)c1=O)c1ccc(Oc2ccccc2)cc1`, the EC50 came to 1.29 µM.

A further series has as its system Vaccinia virus. Description: Antiviral activity against Vaccinia virus Lederle. Format: functional, organism-based. The settings on record: Orthopoxvirus vaccinia. The method in brief:
as §1
Turning to `O=C(Cn1c(=O)ccn(CCCCCCOc2ccc(Br)cc2)c1=O)Nc1ccc(Oc2ccccc2)cc1`, the inhibition result is “inactive”.
On the same count and under the same terms, the same measure for `CN(C(=O)Cn1c(=O)ccn(CCCCCOc2ccc(Br)cc2)c1=O)c1ccc(Oc2ccccc2)cc1`: “inactive”.

In another series the test system is Coxsackievirus B4. Description: Antiviral activity against Human coxsackievirus B4. The class given is functional, organism-based.
Details: not given
In the case of `O=C(Cn1c(=O)ccn(CCCCCCOc2ccc(Br)cc2)c1=O)Nc1ccc(Oc2ccccc2)cc1`, the inhibition entry was “inactive”.
Consider `CN(C(=O)Cn1c(=O)ccn(CCCCCOc2ccc(Br)cc2)c1=O)c1ccc(Oc2ccccc2)cc1`, for which the inhibition entry was “inactive”.

Another series concerns Human immunodeficiency virus 2. In words: Antiviral activity against HIV2 ROD infected in human CEM cells assessed as reduction in virus- induced cytopathicity incubated for 4 to 5 days by microscopy based virus syncytium formation assay. The class given is functional, organism-based. The note with it: ISOLATE ROD, CCRF-CEM. The method in brief:
(§5)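 CEM cells at ~3 × 10^5 cells/mL, infected with 100 CCID50 of HIV per mL in the presence of compound dilutions. Incubated 4–5 days at 37 °C in humidified CO2. Syncytium (giant cell) formation scored by microscopy.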
(Cytopathic effects are the visible damage that an infection or toxin causes in cultured cells.)
Regarding `O=C(Cn1c(=O)ccn(CCCCCCOc2ccc(Br)cc2)c1=O)Nc1ccc(Oc2ccccc2)cc1`, the inhibition entry was “inactive”.
For `CN(C(=O)Cn1c(=O)ccn(CCCCCOc2ccc(Br)cc2)c1=O)c1ccc(Oc2ccccc2)cc1`, the inhibition entry is “inactive”.

The next series has as its system Sindbis virus. Description: Antiviral activity against Sindbis virus. The class given is functional, organism-based.
Details: not given
`O=C(Cn1c(=O)ccn(CCCCCCOc2ccc(Br)cc2)c1=O)Nc1ccc(Oc2ccccc2)cc1`: the inhibition result is “inactive”.
The same measure, in the same setting: as for `CN(C(=O)Cn1c(=O)ccn(CCCCCOc2ccc(Br)cc2)c1=O)c1ccc(Oc2ccccc2)cc1`, the entry is “inactive”.

A further series deals with Mammalian orthoreovirus 1. Description: Antiviral activity against Reovirus 1.
Details: not given
Format: functional.
As to `O=C(Cn1c(=O)ccn(CCCCCCOc2ccc(Br)cc2)c1=O)Nc1ccc(Oc2ccccc2)cc1`, the inhibition entry was “inactive”.
Turning to `CN(C(=O)Cn1c(=O)ccn(CCCCCOc2ccc(Br)cc2)c1=O)c1ccc(Oc2ccccc2)cc1`, the inhibition result is “inactive”.

In another series the test system is Human herpesvirus 2 strain G. Description: Antiviral activity against HSV2 G Lyons.
Details: not given
Format: functional, organism-based.
Take `O=C(Cn1c(=O)ccn(CCCCCCOc2ccc(Br)cc2)c1=O)Nc1ccc(Oc2ccccc2)cc1`: the inhibition result was “inactive”.
In the case of `CN(C(=O)Cn1c(=O)ccn(CCCCCOc2ccc(Br)cc2)c1=O)c1ccc(Oc2ccccc2)cc1`, the inhibition result is “inactive”.

The next series concerns Human betaherpesvirus 5. In words: Antiviral activity against human cytomegalovirus AD169 infected in HEL cells assessed as reduction in viral plaque formation. The class given is functional, organism-based. The note with it: Human betaherpesvirus 5, AD169, HEL. The method in brief:
as §4
In the case of `O=C(Cn1c(=O)ccn(CCCCCCOc2ccc(Br)cc2)c1=O)Nc1ccc(Oc2ccccc2)cc1`, the EC50 was found to be 0.29 µM.
Regarding `CN(C(=O)Cn1c(=O)ccn(CCCCCOc2ccc(Br)cc2)c1=O)c1ccc(Oc2ccccc2)cc1`, the 50% effective concentration (EC50) came to 0.98 µM.

The subject of another series is Vesicular stomatitis virus. Description: Antiviral activity against Vesicular stomatitis virus.
Details: not given
The class given is functional, organism-based. The method in brief:
as §1
On to `O=C(Cn1c(=O)ccn(CCCCCCOc2ccc(Br)cc2)c1=O)Nc1ccc(Oc2ccccc2)cc1`, for which the inhibition entry is “inactive”.
With `CN(C(=O)Cn1c(=O)ccn(CCCCCOc2ccc(Br)cc2)c1=O)c1ccc(Oc2ccccc2)cc1`, the inhibition entry was “inactive”.

Another series deals with Human immunodeficiency virus 1. In words: Antiviral activity against HIV1 3B infected in human CEM cells assessed as reduction in virus- induced cytopathicity incubated for 4 to 5 days by microscopy based virus syncytium formation assay. The class given is functional, organism-based. The settings on record: CCRF-CEM. The method in brief:
as §5
Take `O=C(Cn1c(=O)ccn(CCCCCCOc2ccc(Br)cc2)c1=O)Nc1ccc(Oc2ccccc2)cc1`: the inhibition entry is “inactive”.
Regarding `CN(C(=O)Cn1c(=O)ccn(CCCCCOc2ccc(Br)cc2)c1=O)c1ccc(Oc2ccccc2)cc1`, the inhibition entry is “inactive”.
